According to ChEMBL document CHEMBL1938394, “Time-dependent slowly-reversible inhibition of monoamine oxidase A by N-substituted 1,2,3,6-tetrahydropyridines” (Bioorg Med Chem, 2011):

How the values were obtained:
[1] = target: T1, Amine oxidase [flavin-containing] A (Homo sapiens, UniProt P21397); test: Inhibition of human recombinant MAOA expressed in insect cells assessed as oxidation of kynuramine substrate at 5 uM measured after additional substrate added after 90 mins incubation; conditions: 1.5 h
T1 sequence (P21397 whole entry): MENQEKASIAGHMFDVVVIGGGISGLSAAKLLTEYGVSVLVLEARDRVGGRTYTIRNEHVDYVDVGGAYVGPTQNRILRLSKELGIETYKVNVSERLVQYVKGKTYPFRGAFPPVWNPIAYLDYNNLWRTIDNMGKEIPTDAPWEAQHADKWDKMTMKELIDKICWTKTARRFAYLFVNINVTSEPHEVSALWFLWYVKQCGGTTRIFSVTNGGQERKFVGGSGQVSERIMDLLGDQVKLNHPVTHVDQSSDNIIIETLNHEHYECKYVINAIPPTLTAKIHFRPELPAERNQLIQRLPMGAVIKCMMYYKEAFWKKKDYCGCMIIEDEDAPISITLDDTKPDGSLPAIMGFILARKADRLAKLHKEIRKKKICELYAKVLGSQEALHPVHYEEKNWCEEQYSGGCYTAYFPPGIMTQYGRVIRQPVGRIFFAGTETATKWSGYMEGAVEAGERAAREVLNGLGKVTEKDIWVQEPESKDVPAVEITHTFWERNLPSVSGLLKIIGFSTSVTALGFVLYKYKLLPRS
Summary of the method: (§1)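 Time course of kynuramine oxidation by recombinant human MAO-A at 37 °C in isotonic 0.1 M phosphate pH 7.4 with or without inhibitor. A second portion of substrate (150 μM kynuramine) was added at 90 min and fresh enzyme at 120 min, with product formation followed throughout.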

[2] = target: T2, Amine oxidase [flavin-containing] B (Homo sapiens, UniProt P27338); test: Inhibition of human recombinant MAOB expressed in insect cells using benzylamine hydrochloride as substrate after 30 mins
T2 sequence (P27338 whole entry): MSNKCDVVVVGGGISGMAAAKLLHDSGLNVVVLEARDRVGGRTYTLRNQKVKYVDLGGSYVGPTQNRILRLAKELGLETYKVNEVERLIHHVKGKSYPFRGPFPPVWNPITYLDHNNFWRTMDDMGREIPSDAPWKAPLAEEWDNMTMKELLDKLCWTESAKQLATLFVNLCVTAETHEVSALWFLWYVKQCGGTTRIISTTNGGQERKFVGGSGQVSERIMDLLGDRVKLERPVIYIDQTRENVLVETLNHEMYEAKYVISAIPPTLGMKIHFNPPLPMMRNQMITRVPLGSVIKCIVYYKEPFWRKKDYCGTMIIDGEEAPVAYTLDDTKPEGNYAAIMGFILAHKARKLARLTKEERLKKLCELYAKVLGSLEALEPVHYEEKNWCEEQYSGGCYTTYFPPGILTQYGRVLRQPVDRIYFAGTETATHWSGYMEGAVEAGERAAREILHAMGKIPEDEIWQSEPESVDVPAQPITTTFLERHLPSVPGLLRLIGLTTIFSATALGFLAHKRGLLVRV
Summary of the method: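 Human recombinant MAO-B (0.01 mg/mL) in 0.1 M isotonic phosphate buffer pH 7.4, inhibitor 0–7000 µM, benzylamine 1000 µM final, 30 min at 37 °C. Stopped with perchloric acid; benzaldehyde measured by reverse-phase HPLC with UV 254 nm. IC50 from sigmoidal log dose–response fit; triplicate, mean ± SD.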

[3] = target: T1, Amine oxidase [flavin-containing] A; test: Inhibition of human recombinant MAOA expressed in insect cells assessed as oxidation of kynuramine substrate at 5 uM up to 90 mins; conditions: 1.5 h; summary of the method: as §1
[4] = target: T1, Amine oxidase [flavin-containing] A; test: Noncompetitive inhibition of human recombinant MAO-A assessed as dissociation constant for enzyme-inhibitor complex by Lineweaver-Burk plot analysis
[5] = target: T3, MAO-A (amine oxidase [flavin-containing] A) (Homo sapiens, UniProt P21397); test: Irreversible inhibition of human recombinant MAOA expressed in insect cells using kynuramine as substrate by Kitz-Wilson plot analysis; conditions: probe kynuramine
T3 sequence (P21397 whole entry): T1 sequence (P21397 whole entry)
Summary of the method: (§2)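 Recombinant human MAO-A preincubated at 37 °C with inhibitor (2–5 μM) or buffer control for 0, 10, 20, 30 or 40 min before kynuramine (150 μM) was added. Activity read after 30 min as % of control, n = 3. Kitz–Wilson slope replot: Ki from reciprocal of x-intercept, kinact from reciprocal of y-intercept.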

[6] = target: T1, Amine oxidase [flavin-containing] A; test: Time dependent inhibition of human recombinant MAOA expressed in insect cells using kynuramine as substrate at 5 uM preincubated up to 40 mins before kynuramine substrate addition; summary of the method: as §2
[7] = target: T1, Amine oxidase [flavin-containing] A; test: Inhibition of human recombinant MAOA expressed in insect cells assessed as oxidation of kynuramine substrate at 5 uM measured after additional enzyme added after 120 mins incubation; conditions: 2 h; summary of the method: as §1
[8] = target: T1, Amine oxidase [flavin-containing] A; test: Inhibition of human recombinant MAOA expressed in insect cells assessed as formation of 4-hydroxyquinoline at 5 uM preincubated for 1 hr before kynuramine substrate measured after 1 hr in presence of sodium borohydride
Summary of the method: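 MAO-A (0.005 mg/mL) preincubated 60 min at 37 °C with inhibitor in isotonic 0.1 M phosphate pH 7.4. NaBH4 (5 μL of 300 mM stock in water) then added and the mix held 15 min at 0 °C. It was dialyzed overnight at 0 °C, then read at 310 nm with 150 μM kynuramine over 60 min at 37 °C. Controls without inhibitor also got borohydride. n = 3.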

[9] = target: T1, Amine oxidase [flavin-containing] A; test: Inhibition of human recombinant MAOA expressed in insect cells assessed as formation of 4-hydroxyquinoline at 5 uM preincubated for 1 hr before kynuramine substrate measured after 12 hrs of dialysis
Summary of the method: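 MAO-A (0.005 mg/mL) in 0.1 M sodium phosphate pH 7.4 made isotonic with NaCl, preincubated 1 h at 37 °C without substrate with inhibitor (final volume 1 mL), then dialyzed overnight at 0 °C against 250 mL buffer. Activity in dialysate read as product formation at 310 nm with 150 μM kynuramine over 60 min at 37 °C. 4-Hydroxyquinoline quantified by calibration curve. Means ± SD, n = 3.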

[10] = target: T1, Amine oxidase [flavin-containing] A; test: Inhibition of human recombinant MAOA expressed in insect cells using kynuramine as substrate by Kitz-Wilson plot analysis; summary of the method: as §2
[11] = target: T1, Amine oxidase [flavin-containing] A; test: Inhibition of human recombinant MAOA expressed in insect cells using kynuramine substrate after 60 mins
[12] = target: T1, Amine oxidase [flavin-containing] A; test: Noncompetitive inhibition of human recombinant MAO-A assessed as dissociation constant for enzyme-inhibitor-substrate complex by Lineweaver-Burk plot analysis
[13] = species on record: Homo sapiens; test: Selectivity index, ratio of IC50 for human recombinant MAOB to IC50 for human recombinant MAOA
Summary of the method: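 MAO-A (0.005 mg/mL; 150 μM kynuramine, 60 min, 37 °C, […]) and MAO-B (0.01 mg/mL; 1000 μM benzylamine, 30 min, 37 °C, perchloric acid stop, benzaldehyde by HPLC-UV at 254 nm) in isotonic 0.1 M phosphate pH 7.4. Inhibitor 0–7000 μM. IC50s from sigmoidal log curves in triplicate. SI = MAO-B IC50 / MAO-A IC50.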

[14] = target: T1, Amine oxidase [flavin-containing] A; test: Inhibition of human recombinant MAOA expressed in insect cells assessed as oxidation of kynuramine substrate at 6 mM measured after additional substrate added after 90 mins incubation; conditions: 1.5 h
Summary of the method: (§3)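 Recombinant human MAO-A incubated with kynuramine, with or without inhibitor. Product formation followed over time. A second equivalent of substrate (150 µM kynuramine) added at 90 min and fresh enzyme added at 120 min.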

[15] = target: T1, Amine oxidase [flavin-containing] A; test: Mixed noncompetitive inhibition of human recombinant MAO-A assessed as dissociation constant for enzyme-inhibitor complex by Lineweaver-Burk plot analysis
Summary of the method: (§4)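 Human recombinant MAO-A (0.005 mg/mL) in 0.1 M sodium phosphate pH 7.4 made isotonic with NaCl, 37 °C, 30 min. Initial oxidation rates at four kynuramine levels (50–150 µM) without or with four inhibitor concentrations (range per compound, 5–1000 µM). Ki from Lineweaver–Burk plots and replots by linear regression; triplicate.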

[16] = target: T1, Amine oxidase [flavin-containing] A; test: Mixed noncompetitive inhibition of human recombinant MAO-A assessed as dissociation constant for enzyme-inhibitor-substrate complex by Lineweaver-Burk plot analysis; summary of the method: as §4
[17] = target: T1, Amine oxidase [flavin-containing] A; test: Inhibition of human recombinant MAOA expressed in insect cells assessed as oxidation of kynuramine substrate at 6 mM measured after additional enzyme added after 120 mins incubation; conditions: 2 h, 6000 µM; summary of the method: as §3
[18] = target: T1, Amine oxidase [flavin-containing] A; test: Inhibition of human recombinant MAOA expressed in insect cells assessed as oxidation of kynuramine substrate measured after additional substrate added after 90 mins incubation; conditions: 1.5 h
[19] = target: T1, Amine oxidase [flavin-containing] A; test: Inhibition of human recombinant MAOA expressed in insect cells using kynuramine as substrate at 50 uM preincubated up to 40 mins before kynuramine substrate addition measured after 30 mins; conditions: 0.5 h
Summary of the method: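 MAO-A preincubated at 37 °C in 0.1 M isotonic phosphate buffer pH 7.4 with inhibitor, or buffer control, for […]. Diluted 50-fold into buffer containing kynuramine, then incubated 30 min. Activity is % of control; mean ± SD, n = 3.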

Row | SMILES | IC50 [2] [µM] | IC50 [11] [µM] | Ratio IC50 [13] | inhibition (INH) [18] | also measured
1 | Clc1ccc(OCCCN2CC=CCC2)c(Cl)c1 | 66.4 | 2.6 | 25.4 |  | inhibition (INH) [1]: Active; inhibition (INH) [3]: Active; Ki [4]: 2.2 µM; kinact [5]: 0.002 s⁻¹; TDI [6]: Active; inhibition (INH) [7]: Active; inhibition (INH) [8]: Active; inhibition (INH) [9]: Active; Ki [10]: 7.4 µM; Ki [12]: 0.9 µM
2 | CC1=CCN(CCc2ccccc2)CC1 | 1250 | 623 | 2 |  | inhibition (INH) [14]: Active; Ki [15]: 408 µM; Ki [16]: 2590 µM; inhibition (INH) [17]: Active
3 | COc1ccc(CCN2CC=CCC2)cc1 | 96.1 | 12 | 8 | Not Active | 
4 | Fc1ccc(CCN2CC=CCC2)cc1 | 5270 | 27.3 | 193 | Not Active | 
5 | Clc1ccc(CCN2CC=CCC2)c(Cl)c1 | 67.2 | 6.1 | 11.1 | Not Active | 
6 | O=[N+]([O-])c1ccc(CCN2CC=CCC2)cc1 | 272 | 37.8 | 7.2 | Not Active | inhibition (INH) [19]: Active
